Measured values from ChEMBL document CHEMBL4049431 (J Med Chem, 2017).
The source made the active and inactive calls.

What was measured:
[1] = biological target: T1, Kappa-type opioid receptor (Homo sapiens, UniProt P41145); assay: Agonist activity at human kappa-type opioid receptor expressed in CHO-K1 cells assessed as forskolin-induced cAMP accumulation after 30 mins in presence of forskolin by luminescence-based HitHunter cAMP assay; format: functional, cell-based
Summary of the method: (§1)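 CHO-K1 cells expressing the receptor were kept at 37 °C in 5% CO2. cAMP data were normalized to vehicle and forskolin-only controls. Each compound was run in triplicate in parallel assays in ≥2 independent experiments. EC50 and Emax came from sigmoidal nonlinear regression and were averaged across experiments as mean ± SEM.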

[2] = biological target: T1, Kappa-type opioid receptor; assay: Agonist activity at human kappa-type opioid receptor expressed in CHO-K1 cells assessed as forskolin-induced cAMP accumulation up to 10 uM after 30 mins in presence of forskolin by luminescence-based HitHunter cAMP assay; format: functional, cell-based; summary of the method: as §1
[3] = biological target: Delta-type opioid receptor (Homo sapiens) (UniProt P41143); assay: Agonist activity at human delta-type opioid receptor expressed in CHO-K1 cells assessed as forskolin-induced cAMP accumulation up to 10 uM after 30 mins in presence of forskolin by luminescence-based HitHunter cAMP assay; format: functional, cell-based; summary of the method: as §1
Sequence of Delta-type opioid receptor (Homo sapiens) (P41143 whole entry): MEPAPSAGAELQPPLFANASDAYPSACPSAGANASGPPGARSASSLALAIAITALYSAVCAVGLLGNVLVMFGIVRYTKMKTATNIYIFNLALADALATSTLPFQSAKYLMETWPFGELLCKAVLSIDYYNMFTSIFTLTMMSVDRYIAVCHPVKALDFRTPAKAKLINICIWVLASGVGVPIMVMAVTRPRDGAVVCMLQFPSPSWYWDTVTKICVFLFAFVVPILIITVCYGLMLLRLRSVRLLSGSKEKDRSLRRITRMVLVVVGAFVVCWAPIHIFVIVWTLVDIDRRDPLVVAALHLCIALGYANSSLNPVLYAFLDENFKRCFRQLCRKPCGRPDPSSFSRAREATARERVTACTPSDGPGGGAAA

[4] = biological target: Mu-type opioid receptor (Homo sapiens) (UniProt P35372); assay: Agonist activity at human mu-type opioid receptor expressed in CHO-K1 cells assessed as forskolin-induced cAMP accumulation up to 10 uM after 30 mins in presence of forskolin by luminescence-based HitHunter cAMP assay; format: functional, cell-based; summary of the method: as §1
Sequence of Mu-type opioid receptor (Homo sapiens) (P35372 whole entry): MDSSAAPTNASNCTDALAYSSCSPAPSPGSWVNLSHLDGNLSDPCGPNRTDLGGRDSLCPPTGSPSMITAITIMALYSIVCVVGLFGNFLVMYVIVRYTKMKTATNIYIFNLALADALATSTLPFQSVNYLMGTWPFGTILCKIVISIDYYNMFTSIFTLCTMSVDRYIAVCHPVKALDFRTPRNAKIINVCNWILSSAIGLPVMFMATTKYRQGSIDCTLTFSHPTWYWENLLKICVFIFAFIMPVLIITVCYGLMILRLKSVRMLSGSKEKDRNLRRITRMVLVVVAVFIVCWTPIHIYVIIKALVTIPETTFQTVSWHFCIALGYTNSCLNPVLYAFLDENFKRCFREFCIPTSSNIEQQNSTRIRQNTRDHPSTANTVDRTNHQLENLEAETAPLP

[5] = Metabolic stability in IGS Sprague-Dawley rat liver microsomes assessed as CYP450-mediated oxidative metabolism at 10 uM measured at 2.5 hrs in presence of NADPH by LC-MS analysis; format: ADME
Summary of the method: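 Rat liver microsomes (0.25 mg/mL) in 50 mM potassium phosphate with 2 mM MgCl2, pH 7.4, were prewarmed to 37 °C. Compound (10 μM final) and NADPH (1 mM final) were added. Samples were quenched in MeCN with 1% formic acid containing tolbutamide, centrifuged and analysed by LCMS.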

Liver = assay: Metabolic stability in IGS Sprague-Dawley rat liver microsomes at 10 uM measured at 2.5 hrs in absence of NADPH by LC-MS analysis; format: ADME, microsome
Summary of the method: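 Incubation used rat liver microsomes (0.25 mg/mL) in 50 mM potassium phosphate, 2 mM MgCl2, pH 7.4, at 37 °C, with 10 μM compound final and buffer in place of NADPH. Samples were quenched in MeCN/1% formic acid with tolbutamide, then quantified by LCMS.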

Mus musculus [6] = assay: Analgesic activity in B6-SJL mouse assessed as increase in tail withdrawal latency at 2 mg/kg, ip measured up to 10 to 30 mins by warm water tail withdrawal assay; format: functional, organism-based
Summary of the method: (§2)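 Adult male mice (25−35 g) were habituated to restrainers over four days. Drug or vehicle (DMSO:Tween-80:saline 2:1:7) was given ip. One-third of the tail was immersed in 50 °C water, with a 10 s cutoff. Baseline was the mean of three latencies. Readings were taken at 5–120 min. %MPE was calculated against pretreatment latency; n = 8−9 per group.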

Mus musculus [7] = assay: Analgesic activity in sc dosed B6-SJL mouse assessed as increase in tail withdrawal latency measured 30 mins post each dose by warm water tail withdrawal assay; format: functional; conditions: 0.5 h
Summary of the method: (§3)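 Vehicle was DMSO:Tween-80:saline 2:1:7. Tail-withdrawal latency in 50 °C water (10 s cutoff) was recorded 30 min after each dose.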

Mus musculus [8] = assay: Analgesic activity in B6-SJL mouse assessed as increase in tail withdrawal latency at 0.3 to 10 mg/kg, sc measured 30 mins post each dose by warm water tail withdrawal assay; format: functional; conditions: 0.5 h; summary of the method: as §3
Mus musculus [9] = assay: Analgesic activity in formalin-induced B6-SJL mouse pain model assessed as inhibition of nociceptive response at 2 mg/kg, ip preincubated for 10 mins followed by formalin injection measured at 10 mins; format: functional, organism-based
Summary of the method: (§4)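 Mice habituated to the test box received agonist ip in DMSO:Tween-80:saline (2:1:7). Ten min later, 20 μL of 2% formalin was injected intradermally into the right hind footpad. Video ran for 60 min, scored every 5 s (weight-bearing scale 0–3) by a blinded analyst and averaged per 5 min.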

Mus musculus [10] = assay: Analgesic activity in formalin-induced B6-SJL mouse pain model assessed as inhibition of nociceptive response at 2 mg/kg, ip preincubated for 10 mins followed by formalin injection measured at 10 mins in presence of kappa-type opioid receptor antagonist nor-BNI; format: functional, organism-based
Summary of the method: (§5)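 nor-BNI (10 mg/kg, sc) was given 24 h before ip agonist (DMSO:Tween-80:saline 2:1:7). After 10 min, 20 μL of 2% formalin was injected intradermally into the right hind paw.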

Mus musculus [11] = assay: Analgesic activity in formalin-induced B6-SJL mouse pain model assessed as inhibition of nociceptive response AUC at 2 mg/kg, ip preincubated for 10 mins followed by formalin injection measured up to 15 mins; format: functional, organism-based; summary of the method: as §4
Mus musculus [12] = assay: Analgesic activity in formalin-induced B6-SJL mouse pain model assessed as inhibition of inflammatory response AUC at 2 mg/kg, ip preincubated for 10 mins followed by formalin injection measured at 15 to 60 mins; format: functional, organism-based; summary of the method: as §4
Mus musculus [13] = assay: Antiinflammatory activity in B6-SJL mouse assessed as reduction in formalin-induced paw edema at 2 mg/kg, ip preincubated for 10 mins followed by formalin injection measured at 60 mins; format: functional, organism-based
Summary of the method: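 Right hind paw height, width and depth were measured by calipers before ip drug or vehicle (DMSO:Tween-80:saline 2:1:7). Intradermal 2% formalin (20 μL) followed 10 min later, and measurements were repeated at 60 min. One-way ANOVA with Bonferroni tests; n = 7 per group.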

Mus musculus [14] = assay: Analgesic activity in formalin-induced B6-SJL mouse pain model assessed as inhibition of inflammatory response at 2 mg/kg, ip preincubated for 10 mins followed by formalin injection measured at 20 to 45 mins; format: functional, organism-based; summary of the method: as §4
Mus musculus [15] = assay: Analgesic activity in formalin-induced B6-SJL mouse pain model assessed as inhibition of inflammatory response at 2 mg/kg, ip preincubated for 10 mins followed by formalin injection measured at 20 to 45 mins in presence of kappa-type opioid receptor antagonist nor-BNI; format: functional, organism-based; summary of the method: as §5
Mus musculus [16] = assay: Analgesic activity in formalin-induced B6-SJL mouse pain model assessed as inhibition of nociceptive response AUC at 2 mg/kg, ip preincubated for 10 mins followed by formalin injection measured up to 15 mins in presence of kappa-type opioid receptor antagonist nor-BNI; format: functional, organism-based; summary of the method: as §5
Mus musculus [17] = assay: Analgesic activity in formalin-induced B6-SJL mouse pain model assessed as inhibition of inflammatory response AUC at 2 mg/kg, ip preincubated for 10 mins followed by formalin injection measured at 15 to 60 mins in presence of kappa-type opioid receptor antagonist nor-BNI; format: functional, organism-based; summary of the method: as §5
Mus musculus [18] = assay: Analgesic activity in B6-SJL mouse assessed as increase in tail withdrawal latency at 2 mg/kg, ip measured up to 5 to 30 mins by warm water tail withdrawal assay; format: functional, organism-based; summary of the method: as §2
Mus musculus [19] = assay: Analgesic activity in formalin-induced B6-SJL mouse pain model assessed as inhibition of nociceptive response at 2 mg/kg, ip preincubated for 10 mins followed by formalin injection measured at 5 to 10 mins; format: functional, organism-based; summary of the method: as §4
Mus musculus [20] = assay: Analgesic activity in formalin-induced B6-SJL mouse pain model assessed as inhibition of inflammatory response at 2 mg/kg, ip preincubated for 10 mins followed by formalin injection measured at 20 to 50 mins; format: functional, organism-based; summary of the method: as §4

T1 sequence (P41145 whole entry): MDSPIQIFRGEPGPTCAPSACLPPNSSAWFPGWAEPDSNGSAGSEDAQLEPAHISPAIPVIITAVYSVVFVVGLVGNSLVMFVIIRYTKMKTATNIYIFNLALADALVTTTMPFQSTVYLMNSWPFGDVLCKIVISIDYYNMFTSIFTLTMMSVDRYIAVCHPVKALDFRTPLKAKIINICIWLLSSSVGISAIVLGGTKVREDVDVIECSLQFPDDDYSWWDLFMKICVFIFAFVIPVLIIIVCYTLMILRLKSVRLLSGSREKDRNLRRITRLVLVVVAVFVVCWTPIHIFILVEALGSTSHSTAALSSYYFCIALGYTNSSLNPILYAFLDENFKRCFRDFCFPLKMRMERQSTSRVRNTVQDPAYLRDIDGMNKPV

With `COC(=O)[C@@H]1CCC(=O)[C@H]2[C@@]1(C)CC[C@H]1C(=O)O[C@H](c3ccoc3)C[C@]21C` the EC50 [1] was > 10000 nM and the Emax [2] was 0%.

Work on `COC(=O)[C@@H]1C[C@]2(CCC(=O)O2)C(=O)[C@H]2[C@@]1(C)CC[C@H]1C(=O)O[C@H](c3ccoc3)C[C@]21C` yielded an EC50 [1] of 0.6 nM, an Emax [2] of 100% and an Emax [3] of 0%. The Emax [4] was 0%, the Stability [5] was “Stable” and the Stability (Liver) was “Stable”. For the same compound, the Activity (Mus musculus [6]) was “Active”, the ED50 (Mus musculus [7]) was 0.759 mg/kg and the Emax (Mus musculus [8]) was 62.4%. For the same compound, the inhibition (Mus musculus [9]) was “Active”, the inhibition (Mus musculus [10]) was “inactive” and the inhibition (Mus musculus [11]) was “Active”. The inhibition (Mus musculus [12]) was “Active”, the inhibition (Mus musculus [13]) was “Active” and the inhibition (Mus musculus [14]) was “Active”. For the same compound, the inhibition (Mus musculus [15]) was “inactive”, the inhibition (Mus musculus [16]) was “inactive” and the inhibition (Mus musculus [17]) was “inactive”.

For `COC(=O)[C@H]1[C@](C)([C@@H](CCO)C(=O)OC)CC[C@H]2C(=O)O[C@H](c3ccoc3)C[C@]12C`, the EC50 [1] was > 10000 nM and the Emax [2] was 0%.

In the case of `COC(=O)[C@H]1[C@](C)([C@@H](CCOC(C)=O)C(=O)OC)CC[C@H]2C(=O)O[C@H](c3ccoc3)C[C@]12C`, the EC50 [1] is reported as 13 nM, the Emax [2] is reported as 100% and the Emax [3] is reported as 0%. For the same compound, the Emax [4] was 0%.

Work on `COC(=O)[C@H]1[C@](C)([C@@H](CC=O)C(=O)OC)CC[C@H]2C(=O)O[C@H](c3ccoc3)C[C@]12C` yielded an EC50 [1] of 30 nM, an Emax [2] of 100% and an Emax [3] of 0%. For the same compound, the Emax [4] was 0%.

In the case of `COC(=O)[C@@H]1C[C@H](OC(C)=O)C(=O)[C@H]2[C@@]1(C)CC[C@H]1C(=O)O[C@H](c3ccoc3)C[C@]21C` [SALVINORIN A], the Emax [3] is reported as 0%, the Emax [4] is reported as 0% and the Stability [5] is reported as “Stable”. The Stability (Liver) was “Stable”, the Activity (Mus musculus [18]) was “Active” and the ED50 (Mus musculus [7]) was 1.28 mg/kg. For the same compound, the Emax (Mus musculus [8]) was 100%, the inhibition (Mus musculus [19]) was “Active” and the inhibition (Mus musculus [11]) was “Active”. For the same compound, the inhibition (Mus musculus [12]) was “Active”, the inhibition (Mus musculus [13]) was “Active” and the inhibition (Mus musculus [20]) was “Active”.

`COC(=O)[C@H]1[C@](C)([C@@H](CC(OC)OC)C(=O)OC)CC[C@H]2C(=O)O[C@H](c3ccoc3)C[C@]12C` gave an EC50 [1] of 11.7 nM, an Emax [2] of 100% and an Emax [3] of 0%. For the same compound, the Emax [4] was 0%.

For `COC(=O)[C@@H]1CC(=O)C(O)=C2[C@@]1(C)CC[C@H]1C(=O)O[C@H](c3ccoc3)C[C@]21C`, the EC50 [1] was > 10000 nM and the Emax [2] was 0%.

With `COC(=O)[C@@H]1C[C@H](O)C(=O)[C@H]2[C@@]1(C)CC[C@H]1C(=O)O[C@H](c3ccoc3)C[C@]21C` the Emax [2] was 100%, the Emax [3] was 0% and the Emax [4] was 0%.

In the case of `COC(=O)[C@H]1[C@](C)([C@@H](CC(=O)O)C(=O)OC)CC[C@H]2C(=O)O[C@H](c3ccoc3)C[C@]12C`, the EC50 [1] is reported as > 10000 nM and the Emax [2] is reported as 0%.
